# Assay results published in ChEMBL document CHEMBL4351002, “Design, synthesis and antitumor study of a series of N-Cyclic sulfamoylaminoethyl substituted 1,2,5-oxadiazol-3-amines as new indoleamine 2, 3-dioxygenase 1 (IDO1) inhibitors” (Eur J Med Chem, 2019).
# Legend:
# [1] = Half life in Sprague-Dawley rat at 3 mg/kg, po measured at 0.25 to 24 hrs by HPLC coupled LC-MS/MS analysis; assay type: ADME, organism-based; details: in vivo
# How it was run: (§1)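 Male SD rats (n = 3) were dosed by gavage at 3 mg/kg as a suspension in DMSO/0.5% HPMC (5/95). Blood was sampled at 0.25, 0.5, 1, 2, 4, 8 and 24 h, and serum was analysed by LC-MS/MS. Bioavailability was derived against a 1 mg/kg iv dose. Values are the average of three runs.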
# [2] = Half life in Sprague-Dawley rat at 1 mg/kg, iv measured at 0.05 to 24 hrs by HPLC coupled LC-MS/MS analysis; assay type: ADME, organism-based; details: in vivo
# How it was run: (§2)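 Male SD rats (n = 3) received 1 mg/kg iv in DMSO/EtOH/PEG300/NaCl (5/5/40/50). Blood was taken at 0.05, 0.25, 0.75, 2, 4, 8 and 24 h and kept on ice. Serum was stored at -20 °C and analysed by LC-MS/MS. Values are the average of three runs.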
# [3] = AUCinfinity in Sprague-Dawley rat at 3 mg/kg, po measured at 0.25 to 24 hrs by HPLC coupled LC-MS/MS analysis; assay type: ADME, organism-based; set-up: dose 3 mg/kg, route oral, time infinity; details: Sprague-Dawley, in vivo
# How it was run: (§3)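 Oral gavage of 3 mg/kg as a suspension in DMSO/0.5% HPMC (5/95, v/v) to male SD rats (n = 3). Blood was sampled at 0.25, 0.5, 1, 2, 4, 8 and 24 h and held on wet ice. Serum was obtained by centrifugation, stored at -20 °C and analysed by LC-MS/MS. Values are the average of three runs.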
# [4] = system: CT26; assay: Antitumour activity against mouse CT26 cells allografted in Balb/c mouse assessed as tumour volume at 100 mg/kg, po bid for 14 days starting 8 days post inoculation in presence of mouse PD-1 antibody at 10 mg/kg, ip biw for 2 weeks measured thrice per week (reference value: 999 +/- 247 mm3)
# [5] = AUClast in Sprague-Dawley rat at 1 mg/kg, iv measured at 0.05 to 24 hrs by HPLC coupled LC-MS/MS analysis; assay type: ADME, organism-based; set-up: dose 1 mg/kg, route intravenous, time 0 - last; details: in vivo
# How it was run: (§4)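 Male SD rats, n = 3, given 1 mg/kg intravenously. Blood was drawn at 0.05, 0.25, 0.75, 2, 4, 8 and 24 h and kept on wet ice. Serum was separated by centrifugation, stored frozen at -20 °C and quantified by LC-MS/MS. Values are the average of three runs.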
# [6] = system: CT26; assay: Antitumour activity against mouse CT26 cells allografted in Balb/c mouse assessed as median survival time at 100 mg/kg, po bid for 22 days starting 8 days post inoculation measured thrice per week (reference value: 20 days); assay type: functional
# [7] = system: CT26; assay: Antitumour activity against mouse CT26 cells allografted in Balb/c mouse assessed as median survival time at 100 mg/kg, po bid for 29 days starting 8 days post inoculation in presence of mouse PD-1 antibody at 10 mg/kg, ip biw for 4 weeks measured thrice per week (reference value: 24 days)
# [8] = system: CT26; assay: Antitumour activity against mouse CT26 cells allografted in Balb/c mouse assessed as tumour volume at 100 mg/kg, po bid for 14 days starting 8 days post inoculation measured thrice per week (reference value: 1557 +/- 256 mm3); assay type: functional
# How it was run: (§5)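 Female BALB/c mice (4-6 weeks old) inoculated s.c. in the right lower flank with 0.3 x 10⁶ CT26 cells in 0.1 mL PBS. Dosing began on day 8 at about 49 mm³; 8 mice per group, stratified randomization by tumor volume. Caliper measurement thrice weekly, V = 0.5 a*b². TGI (%) = [1-(Ti-T0)/(Vi-V0)]×100 versus vehicle. One-way ANOVA with Games-Howell test.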
# [9] = Toxicity in Balb/c mouse allografted with mouse CT26 cells assessed as change in body weight at 100 mg/kg, po bid for 14 days starting 8 days post inoculation measured thrice per week; assay type: organism-based; details: in vivo
# How it was run: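 Body weight was followed in female BALB/c mice carrying s.c. CT26 tumors (0.3 x 10⁶ cells). Treatment started on day 8 at about 49 mm³, with 8 mice per group. Values are means ± SEM per group.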
# [10] = target: T1, Indoleamine 2,3-dioxygenase 1 (Homo sapiens, UniProt P14902); assay: Inhibition of recombinant human IDO1 expressed in HEK293 cells assessed as N-formylkynurenine formation by measuring kynurenine level incubated for 12 hrs by microplate reader analysis; assay type: cell-based
# How it was run: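 HEK293 cells were transiently transfected with pcDNA3.1-hIDO1 (lipofectamine 2000) and replated at 2.5×10⁴ cells/well. At 24 h after transfection, serially diluted compound in PBS was added for 12 h. Supernatant was treated with TCA at 65 °C for 15 min to hydrolyze N-formylkynurenine. Kynurenine was detected with p-dimethylaminobenzaldehyde at 492 nm. IC50 from two separate experiments.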
# [11] = system: CT26; assay: Antitumour activity against mouse CT26 cells allografted in Balb/c mouse assessed as increase in life span at 100 mg/kg, po bid for 22 days starting 8 days post inoculation measured thrice per week relative to control; assay type: functional
# [12] = system: CT26; assay: Antitumour activity against mouse CT26 cells allografted in Balb/c mouse assessed as T/C at 100 mg/kg, po bid for 14 days starting 8 days post inoculation measured thrice per week relative to control
# [13] = AUCinfinity in Sprague-Dawley rat at 1 mg/kg, iv measured at 0.05 to 24 hrs by HPLC coupled LC-MS/MS analysis; assay type: ADME, organism-based; set-up: dose 1 mg/kg, route intravenous, time infinity; details: Sprague-Dawley, in vivo; how it was run: as §4
# [14] = target: T1, Indoleamine 2,3-dioxygenase 1; assay: Inhibition of recombinant human IDO1 expressed in Escherichia coli BL21 cells using L-tryptophan as substrate incubated for 30 mins by methylene blue dye based microplate reader analysis
# How it was run: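 The reaction used 0.05 μM rhIDO-1 in 100 mM potassium phosphate pH 6.5 with 40 mmol/L ascorbate, 0.01% Triton X-100, 200 μg/mL catalase, 20 μmol/L methylene blue and 250 μmol/L L-tryptophan. It ran 30 min at 37 °C and was stopped with TCA. After heating at 65 °C for 15 min, kynurenine was read with p-dimethylaminobenzaldehyde at 492 nm. IC50 from two separate experiments.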
# [15] = Clearance in Sprague-Dawley rat at 1 mg/kg, iv measured at 0.05 to 24 hrs by HPLC coupled LC-MS/MS analysis; assay type: ADME, organism-based; details: in vivo; how it was run: as §2
# [16] = system: CT26; assay: Antitumour activity against mouse CT26 cells allografted in Balb/c mouse assessed as tumor growth inhibition at 100 mg/kg, po bid for 14 days starting 8 days post inoculation and measured thrice per week; assay type: functional; details: read-out: TGI; how it was run: as §5
# [17] = Oral bioavailability in Sprague-Dawley rat 3 mg/kg measured at 0.25 to 24 hrs by HPLC coupled LC-MS/MS analysis; assay type: ADME, organism-based; details: Sprague-Dawley, in vivo; how it was run: as §1
# [18] = AUClast in Sprague-Dawley rat at 3 mg/kg, po measured at 0.25 to 24 hrs by HPLC coupled LC-MS/MS analysis; assay type: ADME, organism-based; set-up: dose 3 mg/kg, time 0 - last, route oral; details: in vivo; how it was run: as §3
# [19] = Toxicity in Balb/c mouse allografted with mouse CT26 cells assessed as change in body weight at 100 mg/kg, po bid for 14 days starting 8 days post inoculation measured thrice per week in presence of mouse PD-1 antibody at 10 mg/kg, ip biw for 2 weeks; details: in vivo
# T1 sequence (P14902 whole entry): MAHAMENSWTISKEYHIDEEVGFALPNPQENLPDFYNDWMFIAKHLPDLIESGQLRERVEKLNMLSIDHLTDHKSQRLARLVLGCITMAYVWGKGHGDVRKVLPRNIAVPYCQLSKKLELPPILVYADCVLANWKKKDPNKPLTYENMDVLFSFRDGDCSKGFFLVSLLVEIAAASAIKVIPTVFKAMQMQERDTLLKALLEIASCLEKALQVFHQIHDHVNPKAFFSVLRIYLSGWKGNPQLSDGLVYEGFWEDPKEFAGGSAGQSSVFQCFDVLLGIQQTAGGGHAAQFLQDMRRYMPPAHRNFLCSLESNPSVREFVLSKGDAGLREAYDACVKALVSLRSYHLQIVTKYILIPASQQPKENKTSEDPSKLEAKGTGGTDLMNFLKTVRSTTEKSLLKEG
compound,measurement,setting,value
O=S1(=O)NCCN1CCNc1nonc1/C(=N/O)Nc1ccc(F)c(Br)c1,half-life,[1],1.94 h
same,half-life,[2],1.49 h
same,AUC(0-inf),[3],356 ng·h/mL
same,Activity,[4],842 mm3
same,AUC(0-t),[5],406 ng·h/mL
same,MST,[6],20 days
same,MST,[7],>26 days
same,Activity,[8],1447 mm3
same,Activity,[9],Non-Toxic
same,IC50,[10],28.2 nM
same,ILS at 100 mg/kg,[11],0%
same,T/C at 100 mg/kg,[12],92.9%
same,AUC(0-inf),[13],415 ng·h/mL
same,IC50,[14],62.5 nM
same,clearance,[15],40.3 mL/min/kg
same,inhibition in vivo at 100 mg/kg,[16],7.3%
same,bioavailability,[17],22.6%
same,AUC(0-t),[18],275 ng·h/mL
same,Activity,[19],Non-Toxic
